# Compound activity as filed in PubChem BioAssay.
# The list is not random: actives were taken first. Their share in the collection is about 2.4%.
# Measles CPE – compounds protecting cells from measles virus cytopathic effect, primary screen, measles RdRp inhibitor project, single point, MLSMR library, absorbance. Measles virus-infected cells, CPE protection. protection (pct of control), % at 4 µM. 1.5% of 140,000 active; in the data active means protection mostly above about 24%, no sharp cut-off; inactive means mostly below about 26%
# Yeast life ext – compounds extending yeast replicative lifespan, primary screen, S. cerevisiae, OD615; inhibition of the nicotinamide effect, % at 10 µM; AID 775, 2007; 0.68% of 130,000 active; S. cerevisiae growth with nicotinamide; deaD strain in restrictive glucose medium;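 active means inhibition above a set limit, placed 3 SD over the median of all compounds, cut at about 26% in these data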;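 further: 0% = nicotinamide-treated wells and 100% = cells grown without nicotinamide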
#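 Material: Modified budding yeast, DeaD strain | Medium: Restrictive glucose medium | Probe or stimulus: 1.5 mM nicotinamide | Dosing: Single dose 10 µM compound, 0.25% DMSO | Times: 48 h at 30 °C | Technique: OD615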
# Rad51 HR inh – human RAD51 strand exchange inhibitors, primary screen, biochemical, fluorescence. hRad51 DNA strand exchange, fluorescence dequenching. inhibition, % at 10 µM. 0.085% of 200,000 active. AID 1385, 2008;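 active means inhibition above 40% at the single screening dose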;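 further: 0% = DMSO control wells and 100% = blanks with heterologous ssDNA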
# Target sequence (Q06609 whole entry, looked up): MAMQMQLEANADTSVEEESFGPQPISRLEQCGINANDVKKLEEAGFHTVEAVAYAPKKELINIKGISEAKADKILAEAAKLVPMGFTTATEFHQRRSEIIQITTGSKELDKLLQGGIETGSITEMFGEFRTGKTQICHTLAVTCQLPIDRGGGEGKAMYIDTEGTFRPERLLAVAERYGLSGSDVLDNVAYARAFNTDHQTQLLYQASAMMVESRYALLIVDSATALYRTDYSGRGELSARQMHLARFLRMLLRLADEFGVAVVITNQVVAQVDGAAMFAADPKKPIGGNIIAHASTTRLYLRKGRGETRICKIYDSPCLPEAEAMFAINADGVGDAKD
#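 Assay system: Human Rad51 nucleoprotein filaments preassembled on unlabelled ssDNA | Reagent: Donor/quencher-labelled 47-bp dsDNA substrate | Doses: One concentration, 10 µM final | Times: 37 °C 15-min filament assembly, 30-min compound preincubation, 15-min exchange | Technique: Fluorescein emission 520 nm, excitation 485 nm | Benchmarks: Plate control and blank wells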
# Yeast growth inh – growth inhibitors of yeast BB579 in restrictive medium, primary screen, yeast lifespan-shortening project, S. cerevisiae; OD615, 48 h; inhibition, % at 10 µM; 0.51% of 140,000 active;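 active means inhibition above a set limit, 3 SD over the mean compound inhibition, cut at about 44% in these data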
#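 Material: Saccharomyces cerevisiae DeaD strain BB579, replicative lifespan model yeast; buffer or medium: CSMM-D restrictive synthetic medium containing dextrose (glucose); compound: 10 µM single dose, DMSO 0.25%; timing: 48 h compound exposure at 30 °C after 4 h preincubation; signal: turbidity as optical density at 615 nm; benchmarks: positive control amphotericin B 10 µg/mL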
# Arbovirus inh – antivirals against arbovirus infection, primary screen, cell-based, full library, 10K replicate subset; arbovirus infection cell-based antiviral screen; inhibition, % at 10 µM; 0.37% of 200,000 active; AID 1251, 2008; in the data active means inhibition above about 30%
# Efa HMGR inh – inhibitors of E. faecalis class II HMGR, primary screen, biochemical, Enterococcus faecalis; inhibition, % at 10 µM; 0.41% of 190,000 active; purified E. faecalis HMGR, NADPH absorbance 340 nm kinetic; HMG-CoA reductase (Enterococcus faecalis, mvaE);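 active means inhibition above a set limit, the median over all tested compounds plus 3 SD, cut at about 9.5% in these data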;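 further: enzyme runs in reverse so mevalonate oxidation gives rising NADPH absorbance; 0% = complete reaction with DMSO and 100% = background rate lacking mevalonate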
# * marks the source's active call; other numbers are inactive results; . = not tested or not shown.
SMILES,Measles CPE,Yeast life ext,Rad51 HR inh,Yeast growth inh,Arbovirus inh,Efa HMGR inh
C/C(=N\NC1=NCCN1)c1ccc(Cl)cc1,.,.,-2,.,.,.
CNC(=S)NNc1nc(C)cc(C)n1,.,.,5,.,-4,-1
CCCOc1ccccc1N/C(N)=N/c1nc(C)cc(C)n1,.,.,-3,.,4,-3
O=C(O)CCC(=O)N1CCN(c2nc(-c3ccccc3Cl)c3cc(Br)ccc3n2)CC1,8,-16,-8,99*,-4,-8
O=c1c2ccccc2nc(CSc2ncnc3nc[nH]c23)n1-c1cccc(C(F)(F)F)c1,27*,0,-5,-62,-2,-6
CCCCc1ccc(NS(=O)(=O)c2cccs2)cc1,34,-22,1,58*,-2,-4
O=C(Nc1ccc2c(c1)OCO2)NC1(C(F)(F)F)Oc2ccccc2O1,2,-9,-2,-52,8,-1
CCOC(=O)c1c(CC(C)C)csc1/N=C/C1C(=O)CCCC1=O,.,.,8,.,5,4
CC(=O)C1=C(O)C(=O)N(CCc2c[nH]c3ccccc23)C1c1cccc(O)c1 (configuration not stated),25*,-15,0,-5,8,-8
CCOC(=O)C1=C(N)OC2=C(C(=O)CC(C)(C)C2)C1c1cc(CSc2nnnn2C)cs1 (configuration not stated),.,.,.,.,-4,-3
Cc1ccc2nc(Cl)c(CN(Cc3cccs3)C(=O)C3CC3)cc2c1,37*,-7,-4,-68,-6,1
COc1ccc(OCCSc2nnc3sc4ccccc4n23)cc1,47*,-5,1,-20,-7,-3
S=c1[nH]nc(C2CCCCC2)o1,.,.,-4,.,5,-2
O=C(CSc1nc(-c2ccc(F)cc2)nc2c1Cc1ccccc1O2)Nc1ccc(C(=O)O)cc1,.,.,-3,.,32*,1
COc1ccccc1NC(=O)C1=C(C)NC(=O)NC1c1ccccc1[N+](=O)[O-] (configuration not stated),.,.,0,.,12,11*
CC(=O)Nc1sc(C)c(C)c1C(=O)OC1CCOC1=O (configuration not stated),37*,-27,-29,-16,9,-1
CN(C)/C=C(/C(=O)c1ccc(Cl)cc1Cl)S(=O)(=O)c1ccccc1,6,63,-37,-28,4,-2
Cc1cccc(-n2c(C)cc(/C=N/NC(=O)c3ccc(CN4CCOCC4)cc3)c2C)c1,7,-13,-2,-2,-5,-1
CCN(Cc1ccncc1)Cc1c(O)ccc2cc(Br)ccc12,.,.,-1,.,31*,15*
S=C(Nc1ccc(Cl)c(Cl)c1)NN1CCOCC1,6,0,-1,-29,5,-5
Cc1nc(OCc2c(C)noc2C)c2ccccc2n1,.,.,0,.,18,-1
COC(=O)CC1=NN(c2ccc(OC)cc2)C(=O)/C1=C\c1ccc(Cl)cc1,20,31*,6,-24,9,-2
CCCC1=NN2C(=N)/C(=C\c3cc(C)n(-c4cccc(C)c4)c3C)C(=O)N=C2S1,6,0,.,-17,33*,0
COc1ccccc1C(=O)Oc1ccc2c(c1)O/C(=C\c1ccncc1)C2=O,3,47*,-54,-17,12,-2
CCc1ccccc1NC(=O)CC1SCCNC1=O (configuration not stated),.,.,1,.,-9,-1
SMILES,Measles CPE,Yeast life ext,Rad51 HR inh,Yeast growth inh,Arbovirus inh,Efa HMGR inh
COC(=O)c1ccc(NC(=S)Nc2ccccc2)cc1,7,-4,-11,-19,-4,0
CCn1ccnc1CN(C)C(=O)CCc1nnc(CCCc2ccccc2)o1,.,.,.,.,1,-3
COc1ccc(Nc2cc(Cl)nc(N)n2)cc1,.,.,16,.,5,11*
Cc1cc(C(=O)COc2ccccc2C(N)=O)c(C)n1C1CC1,.,.,14,.,-4,-5
C=CCn1cnc2c(c1=O)c1nc3ccccc3nc1n2/N=C/c1cc(OC)c(OC)c(OC)c1,3,-24,4,58*,-35,-20
C=CCn1c(SCC(=O)N2CCOCC2)nc(O)cc1=O,2,-3,3,-30,5,-3
CN1CCN(C2=Cc3cc(Cl)ccc3Sc3cc(F)ccc32)CC1,9,.,8,98*,-37,-8
CCN1/C(=C(\O)c2ccccc2)C(=O)c2ccccc2S1(=O)=O,19,-25,6,100*,3,-11
O=S(=O)(Nc1ccc2cn[nH]c2c1)c1ccc(Cl)s1,.,.,3,.,15,-10
O=C(O)c1ccc2c3c(cccc13)C(=O)N(c1ccccc1)C2=O,.,.,.,.,-3,-1
Cc1sc2ncnc(N/N=C/c3ccccc3O)c2c1C,3,2,-10,68*,-29,-1
Nc1ccc(-c2nc3ccc(C(=O)O)cc3s2)cc1,16,-3,-7,-12,3,2
COc1cccc(CNC(=O)c2cc3oc4ccccc4c3n2C)c1OC,72*,-4,7,-78,0,1
Nc1ccc(SC(F)(F)F)cc1C(=O)c1ccccc1,3,-21,.,57*,8,-3
[N-]=[N+]=CC(=O)C(c1ccccc1)(c1ccccc1)c1ccccc1,.,.,17,.,.,.
COCCNC(=O)NC(=O)CSc1nc(C)c(C)c(C)n1,.,.,7,.,-2,-2
CCN(CC)CC(=O)Nc1ccc(/C(C)=N/NC2=NCCN2)cc1,.,.,9,.,-6,9.7*
O=C(Nc1ccc2oc(-c3ccncc3)nc2c1)c1cccs1,42*,-13,-10,-32,-1,-8
Cc1cccc(-n2nc3c(c2NC(=O)c2ccco2)CSC3)c1C,28*,0,7,-30,9,0
O=C(C1CC1)N1CCN=C1SCc1ccccc1,41*,-9,8,-27,-9,-7
Cc1c(C#N)c(NC(=O)c2cccc(Cl)c2)n(Cc2ccccc2)c1C,12,-3,-2,-32,-3,1
COc1cccc(NC(=O)N2CCN(S(C)(=O)=O)CC2)c1,.,.,3,.,4,-11
Cc1ccc(NC(=O)c2cc(N3C(=O)C=CC3=O)ccc2Cl)cc1C,6,3,-2,-37,6,-4
CCOC(=O)C(=Cc1c[nH]c2ccc(S(=O)(=O)N(C)C)cc12)C(=O)OCC,.,.,23,.,.,.
